Active and inactive are the calls of the source. The calls are words filed in the database; no cut-off is given here.
Legend:
[1] = target: T1, 5-hydroxytryptamine receptor 6 (Homo sapiens, UniProt P50406); experiment: Displacement of [3H]LSD from human cloned 5HT6 receptor expressed in HeLa cells; format: cell-based
Method in brief: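 Radioligand binding used human 5-HT6 receptor stably expressed in HeLa cells with [3H]LSD as the radioligand. Affinity is reported as Ki.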

[2] = target: T1, 5-hydroxytryptamine receptor 6; experiment: Agonist activity at human cloned 5HT6 receptor expressed in HeLa cells assessed as induction of adenylyl cyclase activity by RIA; format: functional, cell-based
Method in brief: (§1)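 Transfected HeLa cells expressing human 5-HT6 were washed with Krebs buffer and preincubated 5 min at 37 °C in Krebs with 500 µM IBMX. They were then stimulated 10 min at 37 °C with compound over 0.1–10000 nM. Agonist potency came from concentration–response curves, and percent efficacy was taken relative to a serotonin maximal response.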

[3] = target: T1, 5-hydroxytryptamine receptor 6; experiment: Agonist activity at human cloned 5HT6 receptor expressed in HeLa cells assessed as induction of adenylyl cyclase activity by RIA relative to serotonin; format: functional, cell-based; method in brief: as §1
[4] = target: 5-hydroxytryptamine receptor 2A (Homo sapiens, UniProt P28223); experiment: Displacement of [125I]DOI from human cloned 5HT2A receptor expressed in CHO cells; format: cell-based
Chain of 5-hydroxytryptamine receptor 2A (P28223 whole entry): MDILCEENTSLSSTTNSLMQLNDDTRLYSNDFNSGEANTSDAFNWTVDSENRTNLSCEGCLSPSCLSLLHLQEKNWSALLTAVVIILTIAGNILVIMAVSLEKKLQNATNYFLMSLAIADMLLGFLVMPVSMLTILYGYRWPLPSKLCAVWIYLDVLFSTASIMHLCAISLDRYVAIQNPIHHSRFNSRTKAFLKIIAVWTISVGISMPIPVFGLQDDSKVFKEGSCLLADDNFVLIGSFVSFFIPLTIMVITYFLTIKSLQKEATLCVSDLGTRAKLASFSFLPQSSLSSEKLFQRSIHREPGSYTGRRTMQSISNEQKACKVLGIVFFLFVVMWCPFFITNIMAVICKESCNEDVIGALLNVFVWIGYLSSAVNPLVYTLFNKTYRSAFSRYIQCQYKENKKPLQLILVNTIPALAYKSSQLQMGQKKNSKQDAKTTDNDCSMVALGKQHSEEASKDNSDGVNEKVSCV
Method in brief: (§2)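 Binding selectivity used stably expressed human receptors, 5-HT in CHO cells and dopamine in CHO-K1. Radioligands: [125I]DOI for 5-HT2A (agonist radioligand), [3H]-5-HT for 5-HT2C, [3H]LSD for 5-HT7, [3H]spiperone for D2, D3 and D4. Values are IC50 in nM.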

[5] = target: T2, 5-hydroxytryptamine receptor 2C (Homo sapiens, UniProt P28335); experiment: Displacement of [3H]5-HT from human cloned 5HT2C receptor expressed in CHO cells; format: cell-based; method in brief: as §2
T2 sequence (P28335 whole entry): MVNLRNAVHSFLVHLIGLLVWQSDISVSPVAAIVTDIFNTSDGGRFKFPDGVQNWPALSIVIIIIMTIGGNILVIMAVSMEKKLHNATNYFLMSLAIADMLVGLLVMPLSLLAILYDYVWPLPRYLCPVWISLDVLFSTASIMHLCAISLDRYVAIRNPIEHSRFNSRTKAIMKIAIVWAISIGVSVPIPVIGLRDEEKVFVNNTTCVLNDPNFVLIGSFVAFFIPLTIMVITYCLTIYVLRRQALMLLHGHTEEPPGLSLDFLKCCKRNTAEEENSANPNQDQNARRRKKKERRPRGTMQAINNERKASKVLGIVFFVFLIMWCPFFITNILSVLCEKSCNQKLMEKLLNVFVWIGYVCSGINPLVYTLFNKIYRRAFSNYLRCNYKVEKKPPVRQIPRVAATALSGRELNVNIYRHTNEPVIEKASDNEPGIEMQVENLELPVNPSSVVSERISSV

[6] = target: 5-hydroxytryptamine receptor 7 (Homo sapiens, UniProt P34969); experiment: Displacement of [3H]LSD from human cloned 5HT7 receptor expressed in CHO cells; format: cell-based; method in brief: as §2
Chain of 5-hydroxytryptamine receptor 7 (P34969 whole entry): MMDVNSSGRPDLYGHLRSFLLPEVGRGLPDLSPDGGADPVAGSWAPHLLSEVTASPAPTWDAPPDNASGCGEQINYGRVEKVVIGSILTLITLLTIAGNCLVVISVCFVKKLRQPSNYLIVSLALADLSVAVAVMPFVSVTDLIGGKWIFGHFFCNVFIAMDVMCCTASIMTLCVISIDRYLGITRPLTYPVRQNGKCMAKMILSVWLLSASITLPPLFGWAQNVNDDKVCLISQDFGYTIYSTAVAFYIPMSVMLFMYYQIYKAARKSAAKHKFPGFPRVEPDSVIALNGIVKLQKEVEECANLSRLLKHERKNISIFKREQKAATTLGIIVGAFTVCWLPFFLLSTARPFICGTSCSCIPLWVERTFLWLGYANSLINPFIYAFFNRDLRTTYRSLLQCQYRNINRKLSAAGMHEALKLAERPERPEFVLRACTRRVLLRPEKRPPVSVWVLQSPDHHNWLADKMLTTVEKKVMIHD

D(2) dopamine receptor = D(2) dopamine receptor (Homo sapiens, UniProt P14416); experiment: Displacement of [3H]spiperone from human cloned dopamine D2 receptor expressed in CHO-K1 cells; format: cell-based; method in brief: as §2
Chain of D(2) dopamine receptor (P14416 whole entry): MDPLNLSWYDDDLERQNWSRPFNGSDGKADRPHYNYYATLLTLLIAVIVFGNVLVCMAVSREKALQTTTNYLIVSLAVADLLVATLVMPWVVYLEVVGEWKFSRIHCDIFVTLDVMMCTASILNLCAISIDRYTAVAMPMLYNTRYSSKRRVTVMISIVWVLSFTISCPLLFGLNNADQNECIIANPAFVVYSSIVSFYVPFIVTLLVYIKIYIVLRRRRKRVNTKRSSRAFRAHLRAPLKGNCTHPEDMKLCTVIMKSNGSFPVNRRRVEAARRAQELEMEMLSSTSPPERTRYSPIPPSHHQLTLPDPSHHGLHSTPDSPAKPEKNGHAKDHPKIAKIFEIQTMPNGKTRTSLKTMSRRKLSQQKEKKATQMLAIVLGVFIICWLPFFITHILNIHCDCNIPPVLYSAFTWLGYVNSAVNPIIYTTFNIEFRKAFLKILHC

D(3) dopamine receptor = D(3) dopamine receptor (Homo sapiens, UniProt P35462); experiment: Displacement of [3H]spiperone from human cloned dopamine D3 receptor expressed in CHO-K1 cells; format: cell-based; method in brief: as §2
Chain of D(3) dopamine receptor (P35462 whole entry): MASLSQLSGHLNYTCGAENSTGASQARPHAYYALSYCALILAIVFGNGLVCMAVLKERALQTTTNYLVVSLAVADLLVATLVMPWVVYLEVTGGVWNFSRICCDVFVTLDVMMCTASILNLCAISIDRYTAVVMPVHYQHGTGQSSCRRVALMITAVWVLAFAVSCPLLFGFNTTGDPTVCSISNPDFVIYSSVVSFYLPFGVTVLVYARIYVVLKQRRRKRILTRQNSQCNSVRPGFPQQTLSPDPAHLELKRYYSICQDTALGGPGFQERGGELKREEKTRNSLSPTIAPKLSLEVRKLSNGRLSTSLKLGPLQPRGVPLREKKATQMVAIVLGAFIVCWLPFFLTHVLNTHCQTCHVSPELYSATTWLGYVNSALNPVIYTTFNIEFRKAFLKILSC

D(4) dopamine receptor = target: T3, D(4) dopamine receptor (Homo sapiens, UniProt P21917); experiment: Displacement of [3H]spiperone from human cloned dopamine D4 receptor expressed in CHO-K1 cells; format: cell-based; method in brief: as §2
T3 sequence (P21917 whole entry): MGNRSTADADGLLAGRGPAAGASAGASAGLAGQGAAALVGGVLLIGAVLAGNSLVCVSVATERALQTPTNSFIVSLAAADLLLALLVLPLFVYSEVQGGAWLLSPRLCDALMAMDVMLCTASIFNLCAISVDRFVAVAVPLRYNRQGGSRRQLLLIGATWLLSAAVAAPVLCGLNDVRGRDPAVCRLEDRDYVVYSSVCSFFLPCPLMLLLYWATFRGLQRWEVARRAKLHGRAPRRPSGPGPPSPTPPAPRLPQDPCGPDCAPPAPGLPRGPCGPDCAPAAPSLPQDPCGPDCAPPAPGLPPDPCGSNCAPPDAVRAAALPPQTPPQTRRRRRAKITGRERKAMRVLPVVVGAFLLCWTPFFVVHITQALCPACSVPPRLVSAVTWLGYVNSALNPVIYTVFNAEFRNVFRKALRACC

[7] = target: 5-hydroxytryptamine receptor 1B (Homo sapiens) (UniProt P28222); experiment: Displacement of [3H]5-HT from human cloned 5HT1B receptor expressed in CHO cells at 1 uM; format: cell-based
Chain of 5-hydroxytryptamine receptor 1B (Homo sapiens) (P28222 whole entry): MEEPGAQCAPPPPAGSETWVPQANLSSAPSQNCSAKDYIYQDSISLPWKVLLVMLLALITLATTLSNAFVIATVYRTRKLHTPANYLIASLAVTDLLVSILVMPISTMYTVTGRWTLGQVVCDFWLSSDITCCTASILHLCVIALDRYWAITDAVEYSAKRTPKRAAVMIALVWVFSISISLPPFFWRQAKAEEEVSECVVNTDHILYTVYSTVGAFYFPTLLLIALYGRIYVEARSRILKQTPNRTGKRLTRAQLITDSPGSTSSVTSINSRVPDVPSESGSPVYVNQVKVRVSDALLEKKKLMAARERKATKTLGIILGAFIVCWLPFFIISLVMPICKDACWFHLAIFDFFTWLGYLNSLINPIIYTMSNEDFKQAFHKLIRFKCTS
Method in brief: (§3)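 Human 5-HT1B, 5-HT1D and 5-HT1F receptors were stably expressed in CHO cells and labelled with [3H]-5-HT. Results are given as percent inhibition at a single 1 µM concentration.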

[8] = target: 5-hydroxytryptamine receptor 1D (Homo sapiens) (UniProt P28221); experiment: Displacement of [3H]5-HT from human cloned 5HT1D receptor expressed in CHO cells at 1 uM; format: cell-based; method in brief: as §3
Chain of 5-hydroxytryptamine receptor 1D (Homo sapiens) (P28221 whole entry): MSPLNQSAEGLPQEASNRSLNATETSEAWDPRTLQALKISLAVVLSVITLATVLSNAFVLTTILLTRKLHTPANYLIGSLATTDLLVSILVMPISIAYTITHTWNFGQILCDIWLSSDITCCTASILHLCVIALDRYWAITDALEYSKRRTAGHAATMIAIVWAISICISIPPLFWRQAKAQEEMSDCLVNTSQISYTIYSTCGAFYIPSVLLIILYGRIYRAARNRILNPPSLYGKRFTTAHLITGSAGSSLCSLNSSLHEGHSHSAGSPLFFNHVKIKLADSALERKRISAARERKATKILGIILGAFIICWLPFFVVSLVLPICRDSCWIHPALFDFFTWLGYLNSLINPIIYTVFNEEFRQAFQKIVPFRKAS

[9] = target: T4, 5-hydroxytryptamine receptor 1F (Homo sapiens) (UniProt P30939); experiment: Displacement of [3H]5-HT from human cloned 5HT1F receptor expressed in CHO cells at 1 uM; format: cell-based; method in brief: as §3
T4 sequence (whole entry): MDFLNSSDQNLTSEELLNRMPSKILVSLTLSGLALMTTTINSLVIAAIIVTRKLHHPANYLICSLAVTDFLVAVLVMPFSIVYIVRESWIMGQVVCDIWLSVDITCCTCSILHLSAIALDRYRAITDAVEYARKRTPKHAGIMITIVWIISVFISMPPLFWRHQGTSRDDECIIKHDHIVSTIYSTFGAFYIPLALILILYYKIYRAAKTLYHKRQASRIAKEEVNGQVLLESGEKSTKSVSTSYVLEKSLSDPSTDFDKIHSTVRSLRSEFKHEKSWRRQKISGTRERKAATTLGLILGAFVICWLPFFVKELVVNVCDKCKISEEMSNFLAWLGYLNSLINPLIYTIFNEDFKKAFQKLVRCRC

Rattus norvegicus [10] = experiment: Increase in extracellular GABA level in Sprague-Dawley rat frontal cortex at 30 mg/kg, sc; format: functional, organism-based; parameters: dose 30 mg/kg
Method in brief: (§4)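 Rats received a single acute subcutaneous dose of 30 mg/kg. Extracellular GABA and glutamate in frontal cortex were followed over time from about −100 to 350 min around dosing and compared with vehicle-treated animals, with significance set at P < 0.05.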

Rattus norvegicus [11] = experiment: Increase in extracellular glutamate level in Sprague-Dawley rat frontal cortex at 30 mg/kg, sc; format: functional, organism-based; parameters: dose 30 mg/kg; method in brief: as §4
Rattus norvegicus [12] = experiment: Inhibition of schedule-induced polydipsia in po dosed Sprague-Dawley rat assessed as reduction of adjunctive drinking behavior; format: functional
Method in brief: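 In the schedule-induced polydipsia model, rats were dosed orally at 30, 56 and 100 mg/kg against a vehicle group. Adjunctive drinking was measured, an ED50 was derived, and comparison with vehicle used P < 0.05.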

[13] = target: T1, 5-hydroxytryptamine receptor 6; experiment: Antagonist activity at human cloned 5HT6 receptor expressed in HeLa cells assessed as inhibition of adenylyl cyclase activity by RIA; format: functional, cell-based
[14] = target: T1, 5-hydroxytryptamine receptor 6; experiment: Antagonist activity at human cloned 5HT6 receptor expressed in HeLa cells assessed as inhibition of adenylyl cyclase activity by RIA relative to serotonin; format: functional, cell-based

T1 sequence (P50406 whole entry): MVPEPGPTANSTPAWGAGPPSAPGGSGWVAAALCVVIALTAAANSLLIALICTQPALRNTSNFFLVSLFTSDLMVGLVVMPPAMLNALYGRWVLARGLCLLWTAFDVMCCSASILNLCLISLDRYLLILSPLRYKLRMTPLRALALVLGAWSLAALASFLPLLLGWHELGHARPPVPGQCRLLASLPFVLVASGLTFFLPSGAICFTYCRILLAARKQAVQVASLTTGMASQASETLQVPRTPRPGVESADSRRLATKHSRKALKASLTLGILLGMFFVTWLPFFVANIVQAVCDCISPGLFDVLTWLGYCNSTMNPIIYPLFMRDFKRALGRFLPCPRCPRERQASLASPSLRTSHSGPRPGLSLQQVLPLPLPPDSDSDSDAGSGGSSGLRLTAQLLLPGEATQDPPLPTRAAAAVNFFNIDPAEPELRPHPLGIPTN

| Ki [1] [nM] | EC50 [2] [nM] | Emax [3] [%] | Structure (SMILES) | further results |
| --- | --- | --- | --- | --- |
| 45 | 30 | 84 | CN(C)CCn1cc(S(=O)(=O)c2ccc(F)cc2)c2cccnc21 | – |
| 2.1 | 85 | 97 | NCCn1cc(S(=O)(=O)c2ccccc2C(F)(F)F)c2cccnc21 | – |
| 0.9 | 120 | 71 | CN(C)CCn1cc(S(=O)(=O)c2c(Cl)nc3sccn23)c2cccnc21 | – |
| 4.2 | 20 | 85 | Cc1c(S(=O)(=O)c2ccccc2)c2cccnc2n1CCN | – |
| – | 25 | 94 | CN(C)CCn1cc(S(=O)(=O)c2ccccc2)c2cccnc21 | – |
| 2.1 | 110 | 83 | NCCn1cc(S(=O)(=O)c2cccc(C(F)(F)F)c2)c2cccnc21 | – |
| 4.7 | 47 | 100 | Cc1c(S(=O)(=O)c2ccccc2)c2cccnc2n1CCN(C)C | – |
| 2 | 18 | 94 | NCCn1cc(S(=O)(=O)c2cccc(Cl)c2)c2cccnc21 | IC50 [4]: 11 nM; IC50 [5]: 44 nM; IC50 [6]: 1360 nM; IC50 (D(2) dopamine receptor): > 5000 nM; IC50 (D(3) dopamine receptor): > 5000 nM; IC50 (D(4) dopamine receptor): > 5000 nM |
| – | 31 | 66 | CN(C)CCn1cc(S(=O)(=O)c2c(Cl)cccc2Cl)c2cccnc21 | – |
| 4.7 | 24 | 100 | NCCn1cc(S(=O)(=O)c2cccc(F)c2)c2cccnc21 | – |
| 0.9 | – | – | CNCCn1cc(S(=O)(=O)c2c(Cl)nc3sccn23)c2cccnc21 | IC50 [13]: 5.4 nM; Imax [14]: 89% |
| – | 154 | 74 | CN(C)CCn1cc(S(=O)(=O)c2cccs2)c2cccnc21 | – |

| Structure (SMILES) | Ki [1] [nM] | EC50 [2] [nM] | Emax [3] [%] | further results |
| --- | --- | --- | --- | --- |
| CN(C)CCn1cc(S(=O)(=O)c2cccc(F)c2)c2cccnc21 | – | – | 100 | inhibition [7]: 30%; inhibition [8]: 16%; inhibition [9]: 22%; IC50 [4]: 351 nM; IC50 [5]: 644 nM; IC50 [6]: 4760 nM; IC50 (D(2) dopamine receptor): > 5000 nM; IC50 (D(3) dopamine receptor): > 5000 nM; IC50 (D(4) dopamine receptor): > 5000 nM; Activity (Rattus norvegicus [10]): Active; Activity (Rattus norvegicus [11]): inactive; ED50 (Rattus norvegicus [12]): 89.5 mg/kg |

— ChEMBL document CHEMBL1155250, “Novel 1-aminoethyl-3-arylsulfonyl-1H-pyrrolo[2,3-b]pyridines are potent 5-HT(6) agonists” (Bioorg Med Chem, 2009)
